# Results pooled from the literature.
# Lines come from different studies, so protocols differ.
# Target: Tyrosine-protein kinase Fes/Fps (FES, Homo sapiens, UniProt P07332)
SMILES,effect on,method,tested at,remaining binding [%]
O=C(O)[C@H]1[C@H](Cn2nnc3ccccc3c2=O)CC[C@@H]1C(=O)c1ccc(OCCC2CCOCC2)cc1,cell-free assay,competition with immobilised ligand,1 µM,100
COc1ccnn2ncc(-c3ccnc(N(C)C)n3)c12,binding,,1 µM,75
O=C(NCCCN1CCOCC1)c1ccc(Nc2ncc(Cl)c(-c3ccc(Cl)s3)n2)cc1,binding,competition with immobilised ligand,1 µM,62
O=C(Nc1c[nH]nc1C(=O)NC1CCNCC1)c1cc(F)cc(F)c1,binding,competition with immobilised ligand,1 µM,100
CNC(=O)[C@@H]1CC[C@@H](n2c(-c3ccc4cnccc4c3)nc3ccc(C(=O)NCc4cccc(C(N)=O)c4)cc32)C1,binding,competition with immobilised ligand,1 µM,86
N[C@@H]1CCN(c2nccc(-c3cnn4ncccc34)n2)C1,binding,,1 µM,100
CN([C@@H]1CCc2c(CC(=O)O)c3ccccc3n2C1)S(=O)(=O)c1ccc(F)cc1,cell-free assay,competition with immobilised ligand,1 µM,79
Cc1cnc(Nc2ccc(C(=O)N3CCC(N4CCCC4)CC3)cc2)nc1-c1cc2ccccc2s1,binding,competition with immobilised ligand,1 µM,52
CN(C)c1ncc(F)c(-c2cnn3ncccc23)n1,binding,,1 µM,87
C[C@@H](c1ccc(-n2cnc3c(N)ncnc32)cc1)N1CCc2nn(C)c(Cc3ccccc3)c2C1=O,binding,competition with immobilised ligand,0.1 µM,89
CN(C)c1nccc(-c2cnn3ncccc23)n1,binding,,1 µM,100
COCCOc1nc(-c2ccc(Cl)nc2)nc2c1CN(C(=O)c1ncn3ccccc13)CC2,cell-free assay,competition with immobilised ligand,0.1 µM,100
CC1CCCN1c1nccc(-c2cnn3ncccc23)n1 (stereo not shown),binding,,1 µM,100
C=CC(=O)N1CCC(C(=O)NCC(=O)N2CCN(c3nc(-c4cnc(N)nc4C(F)F)nc(N4CCOCC4)n3)CC2)CC1,binding,competition with immobilised ligand,1 µM,100
FC(F)(F)Oc1cccc(-c2cnc3ccc(-c4ccncc4)nn23)c1,cell-free assay,competition with immobilised ligand,5 µM,84
Cc1c(NC(=O)c2cc(C(N)=O)nc3cc(F)ccc23)c(C(F)(F)F)nn1Cc1ccc(C(C)(C)C)cc1,cell-free assay,competition with immobilised ligand,1 µM,100
Cc1cnn2ncc(-c3ccnc(N(C)C)n3)c2c1,binding,,1 µM,93
O=C(c1ccc(Nc2ncc(Cl)c(-c3ccc(Cl)s3)n2)cc1)N1CCC(N2CCCC2)CC1,binding,competition with immobilised ligand,1 µM,59
CN(C)C(=O)Cn1cc(-c2nc([C@@](C)(c3ccc(-c4cnc(N)nc4)cc3)C3CC3)no2)cn1,cell-free assay,competition with immobilised ligand,1 µM,100
c1cncc(-c2cccc(Nc3nccc(NC4CCCCC4)n3)c2)c1,binding,competition with immobilised ligand,10 µM,80
C[C@H]1CCN(c2nccc(-c3cnn4ncccc34)n2)C1,binding,,1 µM,100
CCS(=O)(=O)c1cc2cc(C[C@@](O)(CC(C)(C)c3ccc(F)cc3C(N)=O)C(F)(F)F)[nH]c2cn1,cell-free assay,competition with immobilised ligand,1 µM,100
